Assay results from ChEMBL document CHEMBL2203273, “Prostratin and 12-O-tetradecanoylphorbol 13-acetate are potent and selective inhibitors of Chikungunya virus replication” (J Nat Prod, 2012).

Assays:
Semliki Forest virus = experiment: Antiviral activity against Semliki forest virus infected in african green monkey Vero cells assessed as inhibition of virus-induced cytopathic effect incubated for 6 to 7 days by MTS assay; type: functional, organism-based
Method in brief: (§1)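 Serial dilutions in MEM Rega3 with 2% FCS, L-glutamine and bicarbonate, added with 4× virus dilution and Vero cells (25 000 cells/well, subcultured 1:4, grown 7 days). Incubated 6−7 days, 37 °C, 5% CO2. Read-out is 5% MTS for 1.5 h, absorbance 498 nm. Data are percent of controls, EC50 from dose–response curves. Wells with >50% protection checked microscopically for CPE or altered morphology. Multiple independent experiments.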

[1] = Selectivity index, ratio of CC50 for african green monkey Vero cells to EC50 for Chikungunya virus 899; type: toxicity, cell-based; details: read-out: Ratio CC50/EC50
Sindbis virus = experiment: Antiviral activity against Sindbis virus HRsp infected in african green monkey Vero cells assessed as inhibition of virus-induced cytopathic effect incubated for 6 to 7 days by MTS assay; type: functional, organism-based; method in brief: as §1
Chikungunya virus = experiment: Antiviral activity against Chikungunya virus 899 infected in african green monkey Vero cells assessed as inhibition of virus-induced cytopathic effect incubated for 6 to 7 days by MTS assay; type: functional, cell-based; details: Chikungunya virus, 899, Vero; method in brief: as §1
[2] = Cytotoxicity against african green monkey Vero cells by MTS assay; type: cell-based; details: chlorocebus sabaeus
Method in brief: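 Vero cells (25 000/well) with serial compound dilutions in MEM Rega3 with 2% FCS, no virus, for 6−7 days at 37 °C, 5% CO2. Overall metabolism read by 5% MTS for 1.5 h, absorbance 498 nm. Uninfected control OD 0.6−0.8. CC50 is the concentration inhibiting metabolism by 50%, from dose–response curves. Multiple independent experiments.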

| SMILES | EC50 (Semliki Forest virus) [µM] | selectivity ratio [1] | EC50 (Sindbis virus) [µM] | EC50 (Chikungunya virus) [µM] | CC50 [2] [µM] |
| --- | --- | --- | --- | --- | --- |
| CC1=C[C@H]2[C@@]3(O)[C@H](C)[C@@H](O)[C@]4(O)[C@H]([C@@H]3C=C(CO)C[C@]2(O)C1=O)C4(C)C [PHORBOL] | > 274 | > 1 | > 274 | > 343 | > 343 |
| CC(=O)O[C@@]12C[C@@H](C)[C@@]3(O)[C@@H](C=C(CO)C[C@]4(O)C(=O)C(C)=C[C@@H]34)[C@@H]1C2(C)C [PROSTRATIN] | > 256 | 30.3 | > 256 | 2.6 | 79 |
| CCCCCCCCCCCCCC(=O)O[C@@H]1[C@@H](C)[C@@]2(O)[C@@H](C=C(CO)C[C@@]3(O)C(=O)C(C)=C[C@@H]23)[C@@H]2C(C)(C)[C@]12OC(C)=O | – | 1.9 | – | 2.8 | 5.3 |
| CCN(CC)CCCC(C)Nc1ccnc2cc(Cl)ccc12 (stereo not given) [CHLOROQUINE] | 14 | – | 11 | 11 | 89 |
| CCCCCCCCCCCC(=O)O[C@@H]1[C@@H](C)[C@@]2(O)[C@@H](C(=O)C(CO)=C[C@]3(O)C(=O)C(C)=C[C@@H]23)[C@@H]2C(C)(C)[C@]12OC(C)=O [TRIGOWIIN A] | – | > 2.3 | – | 43.5 | > 100 |
| CCCCCCCCCCCCCC(=O)O[C@@H]1[C@@H](C)[C@@]2(O)[C@@H](C=C(CO)C[C@]3(O)C(=O)C(C)=C[C@@H]23)[C@@H]2C(C)(C)[C@]12OC(C)=O [PHORBOL MYRISTATE ACETATE] | > 162 | 1960 | 2.2 | 0.0029 | 5.7 |
